The results in this text go back to ChEMBL document CHEMBL5532695, “4-Trifluoromethyl bithiazoles as broad-spectrum antimicrobial agents for virus-related bacterial infections or co-infections” (RSC Med Chem, 2024).

A word on the pEC50: it is −log10 of the EC50, conventionally taken in molar units. Usually MIC stands for the lowest concentration that inhibits growth of the organism. As a reminder, the CC50 is the concentration that lowers cell viability or growth by half. For orientation: pIC50 means the IC50 on a negative log10 scale, so that one unit is a factor of ten.

pEC50, pIC50: −log10 of the molar value. In brackets after ≈: the same amount, converted by molar mass. Activity calls are given as the source filed them. The calls are words filed in the database; no cut-off is given here.

In data set [1] the test system is rhinovirus A16. In words: microbe, parasite or virus in culture. The conditions noted are these: Rhinovirus A, HeLa, 48 h.
Data set [2] relates to rhinovirus A16. In words: Antiviral activity against 7 times rupintrivir passaged resistance model of Human rhinovirus 16 infected in human HeLa cells assessed as inhibition of viral replication. It counts as functional, organism-based. The conditions noted are these: Rhinovirus A. In outline:
(§1)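 HeLa cells infected with RVA16 and serially passaged under compound, supernatants harvested at extensive CPE (3–6 dpi), clarified and titrated on HeLa; each passage used prior virus at MOI 0.01, drug concentration doubled when possible; after 7 passages RNA sequenced. Antiviral read-out: HeLa at 33 °C, 48 h, VP3 immunostaining with HRP secondary; EC50 from variable-slope sigmoidal fit.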

Data set [3] concerns rhinovirus A16. In words: Antiviral activity against 7 times N-(4'-(Trifluoromethyl)-2-((3-(trifluoromethyl)phenyl)amino)-[4,5'-bithiazol]-2'-yl)benzamide passaged resistance model of Human rhinovirus 16 infected in human HeLa cells assessed as inhibition of viral replication. It counts as functional, organism-based. The conditions noted are these: Rhinovirus A. In outline:
as §1

In data set [4] the test system is Staphylococcus aureus. In words: Antibacterial activity against Staphylococcus aureus. It counts as functional.
Data set [5] can be described thus: Cytotoxicity against human HeLa cells assessed as reduction in cell viability by MTT assay. It counts as toxicity, cell-based. Summed up:
(§2)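 MTT viability on HeLa or VeroE6 cells, run in parallel with the antiviral assays. CC50 from variable-slope sigmoidal dose–response regression.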

The subject of data set [6] is Escherichia coli. Put plainly: Synergistic antibacterial activity against colistin resistant mcr-positive Escherichia coli SI-63 incubated for 18 to 24 hrs in presence of colistin by broth microdilution method. Type of data set: functional. The conditions noted are these: time 18-24 hrs. Summed up: (§3)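 Minimum antibacterial concentration (MAC) by broth microdilution in Mueller–Hinton medium with a fixed subinhibitory colistin concentration of 2 μg mL−1 against colistin-resistant Gram-negative clinical isolates; inoculum 5 × 10^4 CFU per well, 35 ± 2 °C; triplicate.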
For orientation: Broth dilution looks for growth in wells or tubes with falling amounts of substance.

Data set [7] is described as follows: Cytotoxicity against african green monkey Vero E6 cells assessed as reduction in cell viability by MTT assay. Type of data set: toxicity, cell-based. The conditions noted are these: chlorocebus sabaeus, Vero E6 cells (Vero C1008). Summed up:
as §2
Background: Tetrazolium assays rely on reduction of a dye to a coloured formazan, in cell work by metabolically active cells.

Data set [8] deals with Acinetobacter baumannii. Put plainly: Synergistic antibacterial activity against colistin/carbapenem resistant MDR Acinetobacter baumannii N50 incubated for 18 to 24 hrs in presence of colistin by broth microdilution method. Type of data set: functional. The conditions noted are these: time 18-24 hrs. Summed up:
as §3

The subject of another data set is Klebsiella pneumoniae. Put plainly: Synergistic antibacterial activity against Klebsiella pneumoniae ATCC 13833 incubated for 18 to 24 hrs in presence of colistin by broth microdilution method. It counts as functional. The conditions noted are these: time 18-24 hrs.
A further data set deals with Streptococcus pyogenes. In words: Antibacterial activity against Streptococcus pyogenes ATCC 12344 assessed as reduction in microbial growth measured after 18 hrs by CLSI based broth microdilution method. Type of data set: functional. In outline: (§4)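 MIC by CLSI broth microdilution in Mueller–Hinton medium, triplicate. Inoculum 5 × 10^4 CFU per well. Compounds taken up in DMSO (50 mg mL−1 stock) and diluted in medium. Read after 18 h at 35 ± 2 °C.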

For data set [9], the target named is Phosphatidylinositol 4-kinase beta (Homo sapiens, UniProt Q9UBF8). Put plainly: Inhibition of recombinant full length his tagged PI4KB (unknown origin) incubated for 10 mins in presence of ATP by ADP-glo kinase assay. On the technique in general: ADP-Glo turns the ADP formed in a reaction into a luminescent signal.
The next data set has as its system Zika virus. Put plainly: microbe, parasite or virus in culture. The conditions noted are these: Vero C1008, 72 h.
Data set [10] concerns Staphylococcus aureus. In words: Antibacterial activity against Staphylococcus aureus ATCC 25923 assessed as reduction in microbial growth measured after 18 hrs by CLSI based broth microdilution method. Type of data set: functional. In outline:
as §4

The test system of a further data set is Bacillus subtilis. In words: Antibacterial activity against Bacillus subtilis ATCC 6633 assessed as reduction in microbial growth measured after 18 hrs by CLSI based broth microdilution method. It counts as functional. In outline: as §4
In data set [11] the test system is Pseudomonas aeruginosa. In words: Synergistic antibacterial activity against colistin resistant MDR Pseudomonas aeruginosa SI-270 incubated for 18 to 24 hrs in presence of colistin by broth microdilution method. It counts as functional. The conditions noted are these: time 18-24 hrs. In outline: as §3
Data set [12] relates to Acinetobacter baumannii. In words: Synergistic antibacterial activity against Acinetobacter baumannii ATCC 17978 incubated for 18 to 24 hrs in presence of colistin by broth microdilution method. Type of data set: functional. The conditions noted are these: time 18-24 hrs.
A further data set has as its system enterovirus D68. In words: microbe, parasite or virus in culture. The conditions noted are these: Enterovirus D, HeLa, 48 h.
Another data set relates to Enterococcus faecalis. Put plainly: Antibacterial activity against Enterococcus faecalis ATCC 29212 assessed as reduction in microbial growth measured after 18 hrs by CLSI based broth microdilution method. It counts as functional. In outline: as §4
Data set [13] deals with rhinovirus A16. Put plainly: Antiviral activity against hRVA16 infected in human HeLa cells assessed as effect on release of infectious virus at 5 uM measured after 24 hrs post infection by time of addition assay. It counts as functional, organism-based. Summed up: (§5)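 Time of addition: HeLa cells infected with RVA16 at MOI 0.1. Compound at 5 μM added 1 h before, during, or 1, 2, 4 or 6 h after infection. At 24 h, cells lysed and intracellular viral RNA measured by RV-specific qPCR; supernatant titrated on HeLa cells.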

In data set [14] the test system is rhinovirus A16. Put plainly: Antiviral activity against hRVA16 infected in human HeLa cells assessed as effect on RNA intracellular level at 5 uM pretreated for 1 hrs before infection and measured after 1 to 6 hrs post infection by time of addition assay. Type of data set: functional, organism-based. The conditions noted are these: time 2-7 hrs. Summed up: as §5

For data set [15], the system named is Escherichia coli. In words: Synergistic antibacterial activity against Escherichia coli CCUGT incubated for 18 to 24 hrs in presence of colistin by broth microdilution method. It counts as functional. The conditions noted are these: time 18-24 hrs.
Data set [16] deals with Pseudomonas aeruginosa. In words: Synergistic antibacterial activity against Pseudomonas aeruginosa ATCC 27853 incubated for 18 to 24 hrs in presence of colistin by broth microdilution method. It counts as functional. The conditions noted are these: time 18-24 hrs.

Phosphatidylinositol 4-kinase beta, sequence (Q9UBF8 whole entry): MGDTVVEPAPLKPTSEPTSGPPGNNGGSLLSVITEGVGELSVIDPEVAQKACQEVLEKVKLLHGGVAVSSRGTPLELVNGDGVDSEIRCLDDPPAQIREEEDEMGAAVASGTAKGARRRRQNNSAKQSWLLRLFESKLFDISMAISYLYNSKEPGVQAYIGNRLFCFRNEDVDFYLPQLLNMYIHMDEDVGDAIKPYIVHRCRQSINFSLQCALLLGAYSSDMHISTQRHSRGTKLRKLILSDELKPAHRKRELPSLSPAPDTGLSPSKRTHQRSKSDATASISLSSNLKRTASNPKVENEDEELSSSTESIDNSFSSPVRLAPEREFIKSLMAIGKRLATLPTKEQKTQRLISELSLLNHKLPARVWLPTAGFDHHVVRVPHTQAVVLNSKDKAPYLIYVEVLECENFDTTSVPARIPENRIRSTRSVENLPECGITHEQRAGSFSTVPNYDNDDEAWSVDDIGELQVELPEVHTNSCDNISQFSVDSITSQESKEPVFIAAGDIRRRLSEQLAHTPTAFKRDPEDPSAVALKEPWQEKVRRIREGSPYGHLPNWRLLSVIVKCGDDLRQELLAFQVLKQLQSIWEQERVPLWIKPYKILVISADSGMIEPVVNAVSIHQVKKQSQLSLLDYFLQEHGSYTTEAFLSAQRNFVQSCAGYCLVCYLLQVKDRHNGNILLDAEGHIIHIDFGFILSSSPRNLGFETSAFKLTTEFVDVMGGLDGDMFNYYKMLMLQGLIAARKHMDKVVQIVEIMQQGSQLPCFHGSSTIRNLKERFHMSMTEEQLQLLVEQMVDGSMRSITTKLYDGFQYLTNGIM

As for `CCOC(=O)/C=C/[C@H](C[C@@H]1CCNC1=O)NC(=O)[C@@H](CC(=O)[C@@H](NC(=O)c1cc(C)on1)C(C)C)Cc1ccc(F)cc1` [RUPINTRIVIR], the pEC50 in the data set with rhinovirus A16 [1] is 8.70; in the data set on rhinovirus A16 [2], 7.85; in the data set with rhinovirus A16 [3], 8.30.
Consider `CC(C)(C)C(=O)Nc1nc(C(F)(F)F)c(-c2csc(Nc3cccc(C(=O)O)c3)n2)s1`, for which the lowest concentration to inhibit growth in the data set on Staphylococcus aureus [4] (MIC) was 32 µg/mL (≈ 68 µM).
Take `CC(C)S(=O)(=O)n1c(N)nc2ccc(/C(=N/O)c3ccccc3)cc21` [ENVIROXIME]: the pEC50 with rhinovirus A16 [1] was 7.31; in the data set with rhinovirus A16 [2], 7.57; in the data set with rhinovirus A16 [3] it was 7.57.
`O=C(Nc1nc(C(F)(F)F)c(-c2csc(Nc3cccc(C(F)(F)F)c3)n2)s1)c1ccccc1`: the 50% cytotoxic concentration (CC50) in data set [5] is above 50000 nM; in [7], 35900 nM. The MAC was 1 µg/mL with Escherichia coli [6]; 0.06 µg/mL in the data set with Acinetobacter baumannii [8]; 64 µg/mL in the data set on Klebsiella pneumoniae; 16 µg/mL in the data set with Pseudomonas aeruginosa [11]; 8 µg/mL in the data set with Acinetobacter baumannii [12]; 2 µg/mL in the data set with Escherichia coli [15]. Moreover, the MAC in the data set with Pseudomonas aeruginosa [16] is above 64 µg/mL. In addition, the negative-log IC50 (pIC50) with rhinovirus A16 [1] was 6.31; in the data set on Zika virus, 5.34; in the data set on enterovirus D68, 5.95. For the same compound, the MIC with Streptococcus pyogenes, in the data set with Staphylococcus aureus [10], with Bacillus subtilis and in the data set with Enterococcus faecalis was above 32 µg/mL throughout. Further, the IC50 entry in [9] is “Not Active”. Moreover, the negative logarithm of the EC50 (pEC50) in the data set on rhinovirus A16 [2] was 5.98; in the data set on rhinovirus A16 [3] it was 5.36. In addition, the result with rhinovirus A16 [13] and in the data set on rhinovirus A16 [14] was Active.
